According to PMC6993754 (Pharmacology Research & Perspectives, 2020):

Experiments:
[1] = Time‐dependent metabolism of STS‐135 in genotyped HLMs CYP3A5*1/*1; format: in vitro ADME; details: human, genotyped CYP3A5*1/*1 human liver microsomes, pH 7.4
Method in brief: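 CYP3A5-genotyped human liver microsomes (*1/*1 or *3/*3) incubated with test compound in 0.1 mol/L KPO₄, pH 7.4, with NADPH-regenerating system at 37°C. Sampled at 0, 10, 20, 30, 45, 60, 90 and 120 min, ethanol-stopped, centrifuged and analysed by UPLC-UV (300 nm) for parent depletion. Half-life determined directly by linear regression; triplicate reactions.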

CB1 receptor = details: cited from earlier work
recombinant CYP2J2 = target: T1, recombinant CYP2J2 (Homo sapiens, UniProt P51589)
T1 sequence (P51589 1-502): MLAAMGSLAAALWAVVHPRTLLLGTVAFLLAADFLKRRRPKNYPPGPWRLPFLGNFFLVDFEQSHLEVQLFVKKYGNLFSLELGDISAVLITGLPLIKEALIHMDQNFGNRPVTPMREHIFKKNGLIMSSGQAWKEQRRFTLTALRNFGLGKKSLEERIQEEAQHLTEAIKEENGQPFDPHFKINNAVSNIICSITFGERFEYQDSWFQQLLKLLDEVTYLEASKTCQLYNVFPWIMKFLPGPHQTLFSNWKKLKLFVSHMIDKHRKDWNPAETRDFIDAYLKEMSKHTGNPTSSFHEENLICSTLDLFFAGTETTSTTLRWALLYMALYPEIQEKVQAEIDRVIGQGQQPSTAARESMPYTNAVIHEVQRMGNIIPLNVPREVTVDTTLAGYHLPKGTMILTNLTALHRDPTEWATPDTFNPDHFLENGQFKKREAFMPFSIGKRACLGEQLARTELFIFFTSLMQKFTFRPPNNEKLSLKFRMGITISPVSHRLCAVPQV

[2] = tested on: human brain microsomes (HBMs); assay: Screening of STS‐135 oxidative metabolism with HBMs; format: in vitro ADME; details: STS‐135 50 µmol/L
Method in brief: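 Pooled 50-donor human brain microsomes with test compound (50 µmol/L, 2% DMSO) in 0.1 mol/L KPO₄, pH 7.4. Stopped with equal-volume ethanol, centrifuged; UPLC-UV at 300 nm for M21/M25. No-substrate, no-protein and no-NADPH controls; triplicate; nmol/mg protein/min.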

human hepatocytes = details: oxidation, hydrolysis, and glucuronidation; cited from earlier work
CB2 receptor = details: cited from earlier work
not read = substrate: O=C(NC12CC3CC(CC(C3)C1)C2)c1cn(CCCCCF)c2ccccc12; assay: not read; details: 37.0 °C

Molecule: O=C(NC12CC3CC(CC(C3)C1)C2)c1cn(CCCCCF)c2ccccc12 [STS‐135, N‐(adamantan‐1‐yl)‐1‐(5‐fluoropentyl)‐1H‐indole‐3‐carboxamide]
- half-life [1]: 21.1 min
- Agonist activity at CB1 receptor (CB1 receptor): potent agonist
- K m, production of M25 (Figure 6 legend) (recombinant CYP2J2): 11.2389 ± 1.733
- Specific activity, formation of M21 [2]: no detectable metabolites
- Specific activity, formation of M25 [2]: no detectable metabolites
- Number of metabolites formed (human hepatocytes): 29 metabolites
- Agonist activity at CB2 receptor (CB2 receptor): potent agonist

B1: recombinant CYP2J2 (Homo sapiens) (protein)
chain: MLAAMGSLAAALWAVVHPRTLLLGTVAFLLAADFLKRRRPKNYPPGPWRLPFLGNFFLVDFEQSHLEVQLFVKKYGNLFSLELGDISAVLITGLPLIKEALIHMDQNFGNRPVTPMREHIFKKNGLIMSSGQAWKEQRRFTLTALRNFGLGKKSLEERIQEEAQHLTEAIKEENGQPFDPHFKINNAVSNIICSITFGERFEYQDSWFQQLLKLLDEVTYLEASKTCQLYNVFPWIMKFLPGPHQTLFSNWKKLKLFVSHMIDKHRKDWNPAETRDFIDAYLKEMSKHTGNPTSSFHEENLICSTLDLFFAGTETTSTTLRWALLYMALYPEIQEKVQAEIDRVIGQGQQPSTAARESMPYTNAVIHEVQRMGNIIPLNVPREVTVDTTLAGYHLPKGTMILTNLTALHRDPTEWATPDTFNPDHFLENGQFKKREAFMPFSIGKRACLGEQLARTELFIFFTSLMQKFTFRPPNNEKLSLKFRMGITISPVSHRLCAVPQV
- Km (not read): 11.2 ± 1.7 µM
- Vmax (not read): 17.2 ± 0.5 pmol/min/mg protein
